Consider three compounds from article PMC3152797 (Cancer chemotherapy and pharmacology, 2009).

Like-named read-outs stand apart in the source and are kept apart here.

The conditions of series [1]: background statement, no reference given; cited from earlier work.
The next series concerns P-STAT3. Put plainly: Down-regulation of P-STAT3. It is filed as cell-based. The settings on record: Homo sapiens, HEL, read-out: IC50 for P-STAT3 down-regulation.
The next series has as its system HEL cells. As to the kind of experiment: Drug-drug effect on cell survival / cell death. It is filed as cell-based, human. The settings on record: for Cell death: 48 h.
The test system of a further series is HSC70 (HSPA8). As to the kind of experiment: HSC70. It is filed as cell-based, human. The conditions noted are these: HEL cells, Fig. 1b. The method, boiled down: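 HEL human erythroleukemia cells were washed and resuspended in serum-free RPMI 1640 (1.2 × 10⁷ cells/200 μl). They were electroporated at 250 V and 250 μF (2-mm gap) with 200 nM HSPA1A/B siRNA, a two-mismatch control, or media only. Test compounds were added for the last 6 h of a 48-h incubation. Read-out was western blot with ECL detection, normalized to actin, at least triplicate.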

As to `C=CCNC1=C2C[C@@H](C)C[C@H](OC)[C@H](O)[C@@H](C)/C=C(\C)[C@H](OC(N)=O)[C@@H](OC)/C=C\C=C(/C)C(=O)NC(=CC1=O)C2=O` [17-AAG, 17-allylamino-17-demethoxygeldanamycin], the Solubility entry in series [1] was “poor solubility”.
Regarding `CO[C@H]1/C=C\C=C(/C)C(=O)NC2=CC(=O)C(NCCN(C)C)=C(C[C@@H](C)C[C@H](OC)[C@H](O)[C@@H](C)/C=C(\C)[C@@H]1OC(N)=O)C2=O` [17-DMAG, 17-(dimethyl-aminoethylamino)-17-demethoxygeldanamycin], the IC50 (in general, the concentration needed to halve the response being measured) in the series with P-STAT3 (6 h) came out at 450 nM; in the series on P-STAT3 it was 157 nM. In addition, the Cell death in the series on HEL cells (50% of the IC50, with HSP70 siRNA added) is recorded as 50%; in the series with HEL cells (50% of the IC50, without siRNA), ~ 10%. In the series on HSC70 (HSPA8), the “Effect on HSC70 (HSPA8) expression” value is listed as “affected by neither”.
Take “control-siRNA: version of HSPA1 siRNA with two mismatches, 5′-CGACCGAGACAAGCGCAAG-3′, used as control (chemistry not given here)”: the “Effect on cell survival” value with HEL cells (HEL cells) is reported as “no effect”.
